The source of these data is ChEMBL document CHEMBL1833842, “1,3-Dihydro-2H-indol-2-ones derivatives: design, synthesis, in vitro antibacterial, antifungal and antitubercular study” (2011).

The term MIC denotes the smallest concentration in the dilution series that meets the test's criterion for growth inhibition. By MIC99 is commonly meant the lowest concentration that inhibits either 99% of growth or 99% of the strains tested, depending on the study. A lower MIC99 goes with higher susceptibility.

One assay relates to Aspergillus clavatus. The assay can be described thus: Antifungal activity against 10^8 CFU/mL Aspergillus clavatus MTCC 1323 by broth microdilution method. It counts as functional. The method in brief: (§1)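 Fungal MTCC cultures came from IMTECH Chandigarh. Mueller-Hinton broth served as growth and dilution medium, with DMSO as diluent. Inoculum was set to 10⁸ CFU/mL by turbidity. Serial dilutions from a 2000 stock gave a primary screen at 500, 250 and 125, followed by a secondary dilution series for actives. MIC was the lowest concentration inhibiting growth.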
(Broth dilution looks for growth in wells or tubes with falling amounts of substance.)

The next assay concerns Streptococcus pyogenes. The assay can be described thus: Antibacterial activity against 10^8 CFU/mL Streptococcus pyogenes MTCC 442 by broth microdilution method. The class given is functional. The method in brief:
(§2)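 MTCC bacterial strains from IMTECH Chandigarh were grown in Mueller-Hinton broth, which was also used to dilute the compounds. Inoculum was turbidity-adjusted to 10⁸ CFU/mL, and DMSO served as diluent. Compounds from a 2000 stock were screened first at 500, 250 and 125; actives were retested in a second dilution series. Tubes were incubated overnight at 37 °C, and MIC was the lowest concentration with no visible growth. Clear tubes were subcultured overnight at 37 °C to tell bacteriostatic from bactericidal.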

A further assay deals with Aspergillus niger. The assay can be described thus: Antifungal activity against 10^8 CFU/mL Aspergillus niger MTCC 282 by broth microdilution method. The class given is functional. The essentials: as §1
A further assay has as its system Escherichia coli. The assay can be described thus: Antibacterial activity against 10^8 CFU/mL Escherichia coli MTCC 443 by broth microdilution method. The class given is functional. The method in brief:
as §2

A further assay relates to Salmonella typhi. The assay can be described thus: Antibacterial activity against 10^8 CFU/mL Salmonella typhi MTCC 98 by broth microdilution method. The class given is functional, Salmonella enterica subsp. enterica serovar Typhi. To be noted: Salmonella enterica. The method in brief:
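Broth microdilution in Mueller-Hinton broth with MTCC strains, inoculum adjusted by turbidity to 10⁸ CFU/mL. Compounds were diluted from DMSO. Primary screen used 500, 250 and 125 concentrations, and actives were serially diluted further. Tubes were incubated overnight at 37 °C. MIC was the lowest concentration with no visible growth. Clear tubes were subcultured overnight at 37 °C to judge bacteriostatic versus bactericidal.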

A further assay deals with Klebsiella pneumoniae. The assay can be described thus: Antibacterial activity against 10^8 CFU/mL Klebsiella pneumoniae MTCC 109 by broth microdilution method. It counts as functional. The essentials:
as §2

Another assay relates to Staphylococcus aureus. The assay can be described thus: Antibacterial activity against 10^8 CFU/mL Staphylococcus aureus MTCC 96 by broth microdilution method. The class given is functional. The method in brief:
as §2

Assay [1] relates to Mycobacterium tuberculosis. The assay can be described thus: Antituberculosis activity against 5 x 10^4 inoculum per tube Mycobacterium tuberculosis H37Rv after 24 hrs by Lowenstein-Jensen method. The class given is functional. The essentials: (§3)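 Conventional Lowenstein-Jensen method. Compound dilutions were made from a DMSO stock and added to liquid L-J medium, which was sterilized by inspissation. Tubes were incubated 24 h at 37 °C, then streaked with H37Rv (5 × 10⁴ bacilli per tube) harvested into 0.85% saline. Growth was checked at 12, 22 and 28 days at 37 °C against medium-only controls. MIC was the concentration giving no colonies or <20 colonies.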

A further assay has as its system Candida albicans. The assay can be described thus: Antifungal activity against 10^8 CFU/mL Candida albicans MTCC 227 by broth microdilution method. It counts as functional. The method in brief:
as §1

In a further assay the test system is Bacillus subtilis. The assay can be described thus: Antibacterial activity against 10^8 CFU/mL Bacillus subtilis MTCC 441 by broth microdilution method. The class given is functional. The essentials:
as §2

For another assay, the system named is Pseudomonas aeruginosa. The assay can be described thus: Antibacterial activity against 10^8 CFU/mL Pseudomonas aeruginosa MTCC 1688 by broth microdilution method. The class given is functional. The method in brief: as §2
The test system of assay [2] is Mycobacterium tuberculosis. The assay can be described thus: Antituberculosis activity against 5 x 10^4 bacilli per tube Mycobacterium tuberculosis H37Rv assessed as growth inhibition at 1000 ug/mL incubated for 24 hrs measured after 28 days. It counts as functional. To be noted: read-out: GI. The essentials: as §3
Assay [3] has as its system Mycobacterium tuberculosis. The assay can be described thus: Antituberculosis activity against 5 x 10^4 inoculum per tube Mycobacterium tuberculosis H37Rv assessed as growth inhibition at 500 ug/mL incubated for 24 hrs measured after 28 days. It counts as functional. The note with it: read-out: GI. The method in brief: as §3
In assay [4] the test system is Mycobacterium tuberculosis. The assay can be described thus: Antituberculosis activity against 5 x 10^4 bacilli per tube Mycobacterium tuberculosis H37Rv assessed as growth inhibition at 250 ug/mL incubated for 24 hrs measured after 28 days. The class given is functional. The note with it: read-out: GI. The method in brief:
as §3

Assay [5] relates to Mycobacterium tuberculosis. The assay can be described thus: Antituberculosis activity against 5 x 10^4 bacilli per tube Mycobacterium tuberculosis H37Rv assessed as growth inhibition at 62.5 ug/mL incubated for 24 hrs measured after 28 days. It counts as functional. To be noted: read-out: GI. The essentials: as §3

Values after ≈ are worked out from the molar mass of the structure shown.

For the compound `CC1=C(c2nnc(/N=C3\C(=O)Nc4ccc(I)cc43)s2)C(c2ccccc2)NC(=O)N1` (stereo not given), the MIC in the assay on Aspergillus clavatus is above 1000 µg/mL; with Aspergillus niger it was above 1000 µg/mL; in assay [1], 1000 µg/mL (≈ 1840 µM); in the assay on Candida albicans, above 1000 µg/mL. Moreover, the MIC99 in the assay with Streptococcus pyogenes amounted to 200 µg/mL (≈ 369 µM); in the assay on Escherichia coli, 250 µg/mL (≈ 461 µM); with Salmonella typhi, 250 µg/mL (≈ 461 µM); against Klebsiella pneumoniae it was 250 µg/mL (≈ 461 µM); against Staphylococcus aureus, 250 µg/mL (≈ 461 µM); against Bacillus subtilis, 250 µg/mL (≈ 461 µM). In the assay on Pseudomonas aeruginosa, the MIC99 was found to be 250 µg/mL (≈ 461 µM). Moreover, the inhibition of growth at 1000 µg/mL in [2] was 98%.

For the compound NYSTATIN, the MIC against Aspergillus clavatus, with Aspergillus niger and against Candida albicans was 100 µg/mL in each case.

For `CC1=C(c2nnc(/N=C3\C(=O)Nc4ccc(I)cc43)s2)C(c2ccccc2)NC(=S)N1` (stereo not given), the MIC with Aspergillus clavatus is above 1000 µg/mL; against Aspergillus niger it was above 1000 µg/mL; in assay [1] it was 1000 µg/mL (≈ 1790 µM); against Candida albicans it was above 1000 µg/mL. For the same compound, the MIC99 with Streptococcus pyogenes is 200 µg/mL (≈ 358 µM); in the assay on Escherichia coli, 250 µg/mL (≈ 448 µM); in the assay with Salmonella typhi it was 250 µg/mL (≈ 448 µM); in the assay on Klebsiella pneumoniae it was 200 µg/mL (≈ 358 µM); against Staphylococcus aureus, 200 µg/mL (≈ 358 µM); in the assay with Bacillus subtilis, 200 µg/mL (≈ 358 µM). Besides, the MIC99 against Pseudomonas aeruginosa was 250 µg/mL (≈ 448 µM). Moreover, the inhibition of growth at 1000 µg/mL in [2] is 98%.

Take `CC1=C(c2nnc(/N=C3\C(=O)Nc4ccccc43)s2)C(c2ccccc2)NC(=S)N1` (stereo not given): the MIC is 500 µg/mL (≈ 1160 µM) with Aspergillus clavatus, 500 µg/mL (≈ 1160 µM) in the assay on Aspergillus niger, 500 µg/mL (≈ 1160 µM) in assay [1] and above 1000 µg/mL against Candida albicans. Also, the inhibition of growth at 500 µg/mL in assay [3] was determined as 98%. Further, the MIC99 worked out at 200 µg/mL (≈ 462 µM) against Streptococcus pyogenes; 500 µg/mL (≈ 1160 µM) against Escherichia coli; 200 µg/mL (≈ 462 µM) in the assay on Salmonella typhi; 200 µg/mL (≈ 462 µM) against Klebsiella pneumoniae; 200 µg/mL (≈ 462 µM) against Staphylococcus aureus; 200 µg/mL (≈ 462 µM) against Bacillus subtilis. The compound further returned an MIC99 against Pseudomonas aeruginosa of 200 µg/mL (≈ 462 µM).

Take `O=C(O)c1cn(C2CC2)c2cc(N3CCNCC3)c(F)cc2c1=O` [CIPROFLOXACIN]: the MIC99 against Streptococcus pyogenes was 50 µg/mL (≈ 151 µM); against Escherichia coli, 25 µg/mL (≈ 75.4 µM); against Salmonella typhi, 25 µg/mL (≈ 75.4 µM); against Klebsiella pneumoniae it was 25 µg/mL (≈ 75.4 µM); against Staphylococcus aureus it was 50 µg/mL (≈ 151 µM); against Bacillus subtilis, 50 µg/mL (≈ 151 µM). The compound also registered an MIC99 in the assay with Pseudomonas aeruginosa of 25 µg/mL (≈ 75.4 µM).

As for `CC1=C(c2nnc(/N=C3\C(=O)Nc4ccc(Br)cc43)s2)C(c2ccccc2)NC(=S)N1` (stereo not given), the MIC worked out at 500 µg/mL (≈ 978 µM) against Aspergillus clavatus, 500 µg/mL (≈ 978 µM) against Aspergillus niger, 250 µg/mL (≈ 489 µM) in [1] and 500 µg/mL (≈ 978 µM) against Candida albicans. Further, the MIC99 turned out to be 100 µg/mL (≈ 196 µM) with Streptococcus pyogenes; 200 µg/mL (≈ 391 µM) in the assay on Escherichia coli; 250 µg/mL (≈ 489 µM) in the assay on Salmonella typhi; 200 µg/mL (≈ 391 µM) with Klebsiella pneumoniae; 100 µg/mL (≈ 196 µM) against Staphylococcus aureus; 100 µg/mL (≈ 196 µM) against Bacillus subtilis. Further, the MIC99 in the assay with Pseudomonas aeruginosa stood at 200 µg/mL (≈ 391 µM). For the same compound, the inhibition of growth at 250 µg/mL in [4] is 98%.

In the case of `CC1=C(c2nnc(/N=C3\C(=O)Nc4ccc(Br)cc43)s2)C(c2ccccc2)NC(=O)N1` (stereo not given), the MIC against Aspergillus clavatus is above 1000 µg/mL; against Aspergillus niger, 500 µg/mL (≈ 1010 µM); in assay [1], 500 µg/mL (≈ 1010 µM); in the assay on Candida albicans it was 500 µg/mL (≈ 1010 µM). Also, the inhibition of growth at 500 µg/mL in assay [3] was 98%. Also, the MIC99 against Streptococcus pyogenes worked out at 100 µg/mL (≈ 202 µM); against Escherichia coli, 250 µg/mL (≈ 505 µM); against Salmonella typhi, 250 µg/mL (≈ 505 µM); in the assay with Klebsiella pneumoniae it was 200 µg/mL (≈ 404 µM); against Staphylococcus aureus it was 100 µg/mL (≈ 202 µM); in the assay on Bacillus subtilis it was 100 µg/mL (≈ 202 µM). Besides, the MIC99 in the assay on Pseudomonas aeruginosa came out at 250 µg/mL (≈ 505 µM).

Turning to `COC1=CC(=O)C[C@@H](C)[C@]12Oc1c(Cl)c(OC)cc(OC)c1C2=O` [GRISEOFULVIN], the MIC against Aspergillus clavatus was found to be 100 µg/mL (≈ 283 µM); in the assay with Aspergillus niger, 100 µg/mL (≈ 283 µM); in the assay with Candida albicans it was 500 µg/mL (≈ 1420 µM).

In the case of `CC1=C(c2nnc(/N=C3\C(=O)Nc4ccc([N+](=O)[O-])cc43)s2)C(c2ccccc2)NC(=O)N1` (stereo not given), the MIC against Aspergillus clavatus is 500 µg/mL (≈ 1080 µM); in the assay with Aspergillus niger it was 250 µg/mL (≈ 542 µM); in [1], 62.5 µg/mL (≈ 135 µM); against Candida albicans it was 250 µg/mL (≈ 542 µM). Moreover, the MIC99 was 250 µg/mL (≈ 542 µM) in the assay with Streptococcus pyogenes; 62.5 µg/mL (≈ 135 µM) against Escherichia coli; 200 µg/mL (≈ 433 µM) in the assay on Salmonella typhi; 200 µg/mL (≈ 433 µM) against Klebsiella pneumoniae; 200 µg/mL (≈ 433 µM) in the assay on Staphylococcus aureus; 200 µg/mL (≈ 433 µM) against Bacillus subtilis. Besides, the MIC99 in the assay with Pseudomonas aeruginosa was 100 µg/mL (≈ 217 µM). The inhibition of growth at 62.5 µg/mL in assay [5] was 99%.
